The text below walks through data of PMC7083616 (Science Advances, 2020).

Assay [1] deals with TrxR2 (Homo sapiens, UniProt Q9NNW7). The experiment in a line: Recombinant TrxR2 insulin reduction assay. Type of assay: biochemical. The following applies: with NADPH, Trx2 used to reduce insulin. The method in brief: (§1)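 Test compound was preincubated for 75 min with 10 nM TrxR1 or 10 nM TrxR2, plus BSA (0.1 mg/ml) and 250 μM NADPH. Then 25 μM Trx1 (TrxR1) or Trx2 (TrxR2) and 160 μM insulin were added. NADPH consumption was followed at A340 for 20 min.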
Sequence of TrxR2 (Q9NNW7 37-524, species assumed): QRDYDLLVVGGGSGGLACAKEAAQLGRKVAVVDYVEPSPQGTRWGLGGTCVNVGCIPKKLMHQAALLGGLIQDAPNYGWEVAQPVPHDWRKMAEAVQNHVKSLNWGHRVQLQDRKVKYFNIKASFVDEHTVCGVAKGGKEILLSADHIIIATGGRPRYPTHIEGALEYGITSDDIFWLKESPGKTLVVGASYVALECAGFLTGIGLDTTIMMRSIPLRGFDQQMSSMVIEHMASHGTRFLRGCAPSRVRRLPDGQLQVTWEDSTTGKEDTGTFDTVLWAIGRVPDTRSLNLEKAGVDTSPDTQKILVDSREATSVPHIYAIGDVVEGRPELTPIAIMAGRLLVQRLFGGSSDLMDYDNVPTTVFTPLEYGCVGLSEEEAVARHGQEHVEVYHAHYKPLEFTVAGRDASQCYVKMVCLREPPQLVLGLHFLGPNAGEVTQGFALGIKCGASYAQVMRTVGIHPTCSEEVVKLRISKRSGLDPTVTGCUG

The target in assay [2] is T1, TrxR1 (Homo sapiens, UniProt Q16881).
T1 sequence (Q16881 1-499 isoform Q16881-5): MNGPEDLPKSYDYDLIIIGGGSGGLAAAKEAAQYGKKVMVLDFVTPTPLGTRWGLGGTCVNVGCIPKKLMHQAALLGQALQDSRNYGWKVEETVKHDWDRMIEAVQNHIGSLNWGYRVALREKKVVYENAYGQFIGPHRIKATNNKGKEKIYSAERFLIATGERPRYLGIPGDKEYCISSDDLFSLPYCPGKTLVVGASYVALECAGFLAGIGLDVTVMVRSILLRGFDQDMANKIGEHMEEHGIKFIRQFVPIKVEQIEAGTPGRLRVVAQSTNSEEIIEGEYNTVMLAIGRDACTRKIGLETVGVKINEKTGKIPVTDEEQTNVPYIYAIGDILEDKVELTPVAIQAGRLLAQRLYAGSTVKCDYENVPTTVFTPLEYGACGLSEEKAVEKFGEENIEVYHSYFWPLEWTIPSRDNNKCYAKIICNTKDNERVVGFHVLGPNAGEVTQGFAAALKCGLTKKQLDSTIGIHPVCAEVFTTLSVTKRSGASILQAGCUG
The experiment in a line: Recombinant TrxR1 insulin reduction assay. Type of assay: biochemical. The note with it: with NADPH, Trx1 used to reduce insulin. The method in brief:
as §1

Assay [3] concerns the target T2, ~55-kDa band (TrxR1) in A549 cell lysates (Homo sapiens, UniProt Q16881).
T2 sequence (Q16881 1-499 isoform Q16881-5): T1 sequence (Q16881 1-499 isoform Q16881-5)
The experiment in a line: DG-8 competition assay in A549 cell lysates. Type of assay: binding. The note with it: compound 0.5 to 50 μM 30 min, then DG-8 5 μM 30 min. Put shortly: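 A549 lysate (30 μg) was preincubated with test compound (0.5 to 50 μM) for 30 min, then with the dansyl-tagged probe (5 μM) for 30 min. Samples in LDS buffer with 100 mM DTT were heated at 95°C for 5 min and run on 10% bis-tris gels. The ~55-kDa band was imaged by UV dansyl fluorescence.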

The target of assay [4] is T1, TrxR1. The experiment in a line: Cellular TrxR1 activity, Trx1-linked insulin end point assay. Type of assay: cell-based. The note with it: FaDu cells, 1 μM, 3 hours. Put shortly: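 FaDu cells were seeded at 400,000 per well and treated 24 h later for 3 h at 37°C. Cells were lysed in modified RIPA buffer and protein measured by BCA. Lysate was incubated with 0.16 mM insulin, 0.33 mM NADPH and 16 μM Trx1 in TE buffer (pH 7.5) at 37°C for 0–90 min. Each time point was stopped with 7.2 M guanidine-HCl/2.5 mM DTNB and read at A412. Activity came from the A412 rise against a pure-enzyme standard curve; n = 3.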

Assay [5] has as its system STAT-driven luciferase expression. Kind of assay: STAT-dependent luciferase in HEK293-shScramble and HEK293–shPrx1 + Prx2. Type of assay: cell-based, human. The note with it: IL6 50 ng/ml + sIL6R 100 ng/ml.
The subject of assay [6] is NFκB. The experiment in a line: pTRAF reporter, NFκB transcriptional activity. Type of assay: cell-based, human. The note with it: HEK293 cells, 1 μM, 24 hours. The method in brief:
(§2)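 HEK293 cells were seeded at 20,000 per well on collagen I-coated plates. The next day, they were transfected overnight with 50 ng of the pTRAF-Nrf2/HIF/NFκB vector using Turbofect. Cells were then exposed for 24 h to 1 μM test compound. Positive controls were auranofin (1 μM) for Nrf2 and TNF-α (20 ng/ml) for NFκB. After 30 min Hoechst (40 ng/ml), per-well reporter fluorescence was quantified by high-content imaging.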

For assay [7], the system named is Nrf2. The experiment in a line: pTRAF reporter, Nrf2 transcriptional activity. Type of assay: cell-based, human. The note with it: HEK293 cells, 1 μM, 24 hours. The method in brief:
as §2

In the case of `CC(=O)OC[C@H]1O[C@@H]([S-])[C@H](OC(C)=O)[C@@H](OC(C)=O)[C@@H]1OC(C)=O.CCP(CC)CC.[Au+]` [auranofin], in assay [1], the “inhibition of recombinant TrxR2 activity” value is recorded as “the only compound that inhibited TrxR2”. In addition, the “inhibition of recombinant TrxR1 activity” value in assay [2] is given as “potently inhibited the activity of TrxR1”. Besides, the “competition with DG-8 for binding to the ~55-kDa band” value (from here on “competition with DG-8 for binding”) in assay [3] is on record as “potently outcompeted the probe”.

On to `O=[N+]([O-])c1ccc2c(c1)S(=O)(=O)C=C2` [Stattic], for which, in assay [2], the “inhibition of recombinant TrxR1 activity” value is given as “potently inhibited the activity of TrxR1”. The “inhibition of cellular TrxR1 activity” value in assay [4] was “approximately 40%”. For the same compound, in assay [5], the “luciferase inhibition in control versus Prx1 + Prx2 knockdown cells” value is listed as “more potently inhibited luciferase expression in the control cells”. The “competition with DG-8 for binding” value in assay [3] was “could compete with DG-8 for binding”. Further, the NFκB activation result in assay [6] is “little effect on NFκB activation”. In addition, in assay [7], the Nrf2 activation result is recorded as “clearly triggered Nrf2 activation”.

Regarding `CN(CC(=O)N(Cc1ccc(C2CCCCC2)cc1)c1ccc(C(=O)O)c(O)c1)S(=O)(=O)c1c(F)c(F)c(F)c(F)c1F` [BP1-102], in assay [2], the “inhibition of recombinant TrxR1 activity” value is reported as “did not fully inhibit the enzymatic activity of TrxR1”. The “effect on cellular TrxR1 activity” value in assay [4] was “did not appreciably alter the TrxR1 activity”. For the same compound, the “competition with DG-8 for binding” value in assay [3] is “not able to compete with the probe”. In addition, the Nrf2 activation entry in assay [7] was “did not activate Nrf2”.

For the compound `COc1ccc([N+](=O)[O-])c(S(=O)(=O)c2ccc(Cl)cc2)n1` [TRi-1], the “luciferase inhibition in control versus Prx1 + Prx2 knockdown cells” value in assay [5] was “more potently inhibited luciferase expression in the control cells”. Moreover, the “competition with DG-8 for binding” value in assay [3] is given as “potently outcompeted the probe”.
